{"data": "Results pooled from the literature", "target": "G protein-coupled receptor kinase 4 (GRK4, Homo sapiens, UniProt P32298)", "note": "Compare with care: the assays were run in different laboratories."}
{"Structure (SMILES)": "Cn1cc(-c2cc(F)cc(N3CCn4c(cc5c4CCCC5)C3=O)c2CO)cc(Nc2ccc(N3CCN(C4COC4)CC3)cn2)c1=O", "effect on": "enzyme activity", "mode": "inhibitor", "concentration": "0.1 µM", "quantity": "inhibition", "result": "12%"}
{"Structure (SMILES)": "Cn1cncc1[C@@](O)(COc1ccc(C#N)cc1-c1ccc(OC(F)(F)F)cc1)c1ccc(C#N)cc1", "effect on": "cell-free assay", "technique": "competition with immobilised ligand", "concentration": "1 µM", "quantity": "remaining binding", "result": "56%"}
{"Structure (SMILES)": "COc1ncccc1-c1cnn2ccc(N3CCN(C(=O)OC(C)C)CC3)nc12", "effect on": "binding", "technique": "competition with immobilised ligand", "concentration": "1 µM", "quantity": "remaining binding", "result": "70%"}
{"Structure (SMILES)": "Cc1nn(C)cc1-c1nc2c(N3CCN(Cc4ccc(Cl)cc4)CC3)c(Cl)cnc2[nH]1", "effect on": "binding", "technique": "competition with immobilised ligand", "concentration": "1 µM", "quantity": "remaining binding", "result": "41%"}
{"Structure (SMILES)": "O=c1[nH]c2ccccc2n1C1CCN(Cc2ccc(-c3[nH]c4cc5ncnc5cc4nc3-c3ccccc3)cc2)CC1", "effect on": "cell-free assay", "concentration": "0.5 µM", "quantity": "remaining signal", "result": "104%"}
{"Structure (SMILES)": "N#CC1(c2ccccn2)CCN(Cc2cc(C(=O)O)c(=O)n3ccccc23)CC1", "effect on": "cell-free assay", "technique": "competition with immobilised ligand", "concentration": "1 µM", "quantity": "remaining binding", "result": "68%"}
{"Structure (SMILES)": "Nc1ncc(-c2nc(N3CCOCC3)nc(N3CCOCC3)n2)c(C(F)F)n1", "effect on": "binding", "technique": "competition with immobilised ligand", "concentration": "10 µM", "quantity": "remaining binding", "result": "74%"}
{"Structure (SMILES)": "Cn1cc(-c2cccc(N3CCc4c(sc5c4CC(C)(C)C5)C3=O)c2CO)cc(Nc2ccncn2)c1=O", "effect on": "enzyme activity", "mode": "inhibitor", "concentration": "1 µM", "quantity": "inhibition", "result": "-4%"}
{"Structure (SMILES)": "CC(C)(C)c1cc(C=C(C#N)C#N)cc(Br)c1O", "effect on": "enzyme activity", "mode": "inhibitor", "concentration": "0.5 µM", "quantity": "remaining activity", "result": "101%"}
